This is a sample that favours compounds with a hit; in the whole collection about 2.2% have one here.
SUMO1-SIM PPI: modulators of human SUMO1-mediated protein-protein interactions. P63165. SUMO1 binding to a labelled peptide, TR-FRET, 1 h. inhibition, % at 20 µM. hit rate 0.33% among 360,000; in the data active means inhibition above about 37%
Target sequence (P63165 whole entry, looked up): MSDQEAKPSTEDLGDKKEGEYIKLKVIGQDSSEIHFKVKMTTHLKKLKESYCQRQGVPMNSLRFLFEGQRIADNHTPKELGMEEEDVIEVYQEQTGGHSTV
LMPTP block: blocks human LMPTP phosphatase; hit rate 0.22% among 360,000; recombinant LMPTP-A, OMFP fluorogenic substrate, fluorescence intensity; inhibition, % at 20 µM;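 active means compounds that cut the enzyme signal by at least half of the control window in the single-dose screen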
Target sequence (P24666 whole entry, looked up): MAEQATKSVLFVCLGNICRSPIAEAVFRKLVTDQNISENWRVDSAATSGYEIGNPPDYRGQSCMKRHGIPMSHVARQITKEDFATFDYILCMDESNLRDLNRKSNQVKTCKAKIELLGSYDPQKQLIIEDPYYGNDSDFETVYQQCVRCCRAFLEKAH
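Test system – LMPTP-A enzyme · Amount – LMPTP-A at 0.625 nM final in the reaction · Buffer or medium – Bis-Tris pH 6.0, DTT, detergent · Reagent – OMFP 400 µM · Doses – single 20 µM dose · Schedule – reaction 50 min, room temperature, dark · Detection – fluorescence intensity of OMFP turnover product · Evaluation – percent inhibition versus substrate-only and uninhibited controls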
Scp1 inh: blocks human Scp-1 phosphatase activity; Q9GZU7; hit rate 0.88% among 340,000; inhibition, % at 20 µM; Recombinant Scp1, phosphopeptide, malachite green phosphate absorbance;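 active means inhibition above about 50% at 20 µM, limit read from the data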
Target sequence (Q9GZU7 76-261 limits assumed): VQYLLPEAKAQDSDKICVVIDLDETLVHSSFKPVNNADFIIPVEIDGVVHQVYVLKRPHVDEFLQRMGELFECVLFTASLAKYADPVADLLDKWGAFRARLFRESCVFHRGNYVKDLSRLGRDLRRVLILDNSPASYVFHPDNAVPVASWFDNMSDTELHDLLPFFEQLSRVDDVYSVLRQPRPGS
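assay system = SCP-1 phosphatase catalytic domain, residues 76-261 | buffer or medium = 50 mM Tris acetate pH 5.5, 0.005% Tween-20, 10 mM MgCl2 | incubation = enzyme reaction 45 min at room temperature, colour 5 min, stabilisation 30 min | signal = Phosphate-binding colour reagent, absorbance read at 630 nm | measure = % inhibition at 20 µM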
DNMT1 block: inhibitors of human DNMT1; P26358; DNMT1 molecular beacon, Hinp1I cleavage, fluorescence; inhibition (reported as % activation of signal), % at 10 µM; hit rate 0.83% among 360,000; AID 588458; in the data active means inhibition above about 50%
GRK2 aptamer HTS: human GRK2 inhibition via aptamer displacement; bead flow cytometry, FAM-aptamer displacement from GRK2; P25098; hit rate 0.59% among 330,000; inhibition of aptamer binding, % at 10 µM;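 active means inhibition of aptamer binding above 40%, roughly 3 SD of noise, on plates passing a quality check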;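 further: median bead fluorescence of bound FAM aptamer so fluorescent compounds give negative values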
STEP block: inhibitors of human striatal-enriched phosphatase STEP; recombinant STEP, OMFP fluorogenic substrate, fluorescence; inhibition, % at 20 µM; hit rate 0.25% among 360,000; AID 588621;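 active means inhibition at 20 µM, scaled per plate between control wells, above about 37%, limit read from the data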
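Measure: Control-normalized % inhibition with plate pattern correction | Test system: STEP phosphatase, cell-free reaction | Medium: pH 6.0 Bis-Tris with DTT and Tween 20 | Technique: Fluorescence, 480/540 nm | Times: Reaction 20 min, ambient temperature | Doses: Single compound dose of 20 µM, 1% DMSO final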
GRK2 inh confirm: confirmation of human GRK2 inhibitors displacing RNA aptamer; shares compounds with GRK2 aptamer HTS; bead-bound GRK2, FAM-aptamer displacement, flow cytometry; aptamer displacement, % at 10 µM; hit rate 4% among 2,000; AID 504451;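 active means aptamer displacement above 40%, near three times the noise of non-fluorescent compounds, on plates passing quality checks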;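 further: negative values mostly reflect intrinsic compound fluorescence rather than true enhancement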
Aptamer quench SP: quenches fluorescent RNA aptamer, GRK2 hit artifact. shares compounds with GRK2 aptamer HTS. Carboxyfluorescein RNA aptamer on beads, flow cytometry quenching; hits give low values. fluorescence response (% of DMSO), % at 10 µM. 2,000 tested, under 10 active;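 active means compounds that quench the bead-bound fluorescent RNA probe, cutting fluorescence to under half of the solvent control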;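 further: counterscreen run without GRK2 so only probe quenching by compound is measured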
Scp-1 conf: Scp-1 (human) inhibition, single-dose confirmed. inhibition, % at 20 µM. AID 540281. recombinant SCP-1 catalytic domain, phosphate release, malachite green absorbance. shares compounds with Scp1 inh. hit rate 61% among 2,500
MG interference: counter-screen for Scp-1 inhibitors: colorimetric interference; Colorimetric interference counterscreen, malachite green absorbance 630 nm; apparent inhibition (interference), % at 20 µM; 2,500 tested, under 10 active; shares compounds with Scp1 inh;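 further: compounds added after enzyme reaction finished so only phosphate colour detection is probed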
Scp1 DSF: binds human Scp-1, shifting its melting temperature | shares compounds with Scp1 inh | thermal shift relative to vanadate control, % at 40 µM | AID 540329 | Recombinant SCP1, Sypro Orange thermal shift Tm | hit rate 25% among 1,500;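 active means substances whose mean melting-temperature shift, as a percentage of the reference inhibitor's shift, reaches about 5.3%, limit read from the data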
DNMT1 confirm: confirmation of human DNMT1 inhibitors | shares compounds with DNMT1 block | DNMT1 molecular beacon HinP1I cleavage, fluorescence | AID 602385 | hit rate 8% among 2,300 | inhibition, % at 10 µM;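 active means average inhibition of at least 30% in the single-concentration confirmation test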
Beacon interf: shows spectral interference in the DNMT1 beacon assay | shares compounds with DNMT1 block | DNMT1 molecular beacon spectral interference counterscreen, fluorescence 485/520 | activation (fluorescence interference), % at 10 µM | hit rate 1% among 2,300 | AID 602387;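 active means activation of at least 30% at 10 µM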;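 further: DNMT1 catalytic domain with a HinP1I cleavage step and a FAM/dabcyl DNA beacon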
Hits are given with their value; n = inactive; x = no result given; ! = not confirmed by another sample.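 How the source made its calls, unless noted: active means inhibition of at least 30% at 20 µM; inactive means the rest.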

SMILES	SUMO1-SIM PPI	LMPTP block	Scp1 inh	DNMT1 block	GRK2 aptamer HTS	STEP block	Scp-1 conf	MG interference	Scp1 DSF	others
CCc1ccc(N2C(=O)NC(=O)/C(=C\c3cc(C)n(-c4cc(C(=O)O)cc(C(=O)O)c4)c3C)C2=O)cc1	n	n	n	73	58	n	x	x	x	GRK2 inh confirm=n;Aptamer quench SP=n;DNMT1 confirm=n;Beacon interf=n
C=CC[N+]1(C)CC[C@]23c4c5ccc(O)c4O[C@H]2C(=O)CC[C@@]3(O)[C@H]1C5 (some centres not stated)	n	n	98	n	n	n	93	n	n
CCc1sc(C(=O)N2CCC3(CC2)OCCO3)cc1Br	n	n	54	n	n	n	n	n	x
NC(=O)c1ccc(N=Cc2c(O)n(Cc3ccco3)c(=O)[nH]c2=O)cc1	99	n	87	62	n	n	67	n	n
CSCCC(c1nnnn1-c1ccc2c(c1)OCCO2)N1CCC(n2c(=O)[nH]c3ccccc32)CC1 (configuration not stated)	n	n	x	n	x	n	x	x	x
COc1ccc2c(c1)C1(C(=O)O)CC=CCC1(C(=O)O)C2 (configuration not stated)	n	n	n	n	x	n	x	x	x
O=c1[nH]c2ccccc2n1C1CCN(C(c2ccccc2OC(F)(F)F)c2nnnn2Cc2ccccc2)CC1 (configuration not stated)	n	n	x	n	x	n	x	x	x
COC(=O)C1=C(c2ccc(Cl)c(C(F)(F)F)c2)C[C@@H]2CC[C@H]1N2C(=O)NC1CCCCC1	n	n	n	n	n	n	x	x	x
O=C1CC(N2CCC(n3c(=O)[nH]c4ccccc43)CC2)C(=O)N1Cc1ccccc1 (configuration not stated)	n	n	n	n	n	n	x	x	x
CC(C)CCNC(=O)c1c(N)n(Cc2ccc3c(c2)OCO3)c2nc3ccccc3nc12	n	n	n	n	n	n	x	x	x
CN(C)c1ccc(CCN2CCOCC2)cc1	n	n	n	n	n	n	x	x	x
COc1ccc(CN2CCNCC2)c(OC)c1OC	n	n	99!	n	n	n	95	n	n	GRK2 inh confirm=n;Aptamer quench SP=n
COC(=O)C1=C(c2cccc(OCc3ccccc3)c2)C[C@@H]2CC[C@H]1N2C(=O)NCCc1ccc(F)cc1	n	n	n	n	98	n	x	x	x	GRK2 inh confirm=n;Aptamer quench SP=n
CCOc1ccc(N=C2SCCCN2C)cc1	n	n	103	n	n	n	86	n	n
NC(Cc1ccc(F)cc1)c1csc(Nc2ncccn2)n1 (configuration not stated)	n	n	x	n	x	n	x	x	x
O=c1[nH]c(O)c(/C=C2/C=CC(c3cc(Cl)ccc3Cl)=N2)c(=O)[nH]1	57	n	n	n	n	n	n	n	x
COc1ccc(/C=C2\C(=O)NC(=S)N(C)C2=O)cc1C	72	n	100	94	n	95	70	n	n
CCCCCN1C(=O)c2cc(OC)ccc2[C@@]2(C(=O)OCC)Cc3cc(OC)ccc3[C@@H]12	n	n	x	x	x	x	x	x	x
C=CCN1C(=O)NC(=O)/C(=C/c2cccn2C)C1=O	n	n	n	n	n	n	x	x	x
Cc1cc(/C=C2\C(=O)NC(=O)N(c3cccc(F)c3)C2=O)c(C)n1-c1ccc(C(=O)O)c(Cl)c1	n	n	51	60	n	n	58	n	n
C[C@]12CCC3C(CC[C@H]4C[C@@H](O)CC[C@]34C)[C@H]1C=CC2=O (some centres not stated)	n	n	56	n	n	n	n	n	x
NC(Cc1ccc(Cl)cc1)c1csc(Nc2ncccn2)n1 (configuration not stated)	n	n	x	n	x	n	x	x	x
C[N+]1(C)C2CCC1CC(OC(=O)c1c[nH]c3ccccc13)C2 (configuration not stated)	n	n	54	n	n	n	n	n	x
C[N+]12CCC(CC1)C(=C(c1ccccc1)c1ccccc1)C2	n	n	94	n	n	n	78	n	n
CCN1/C(=C/C=C/C2=[N+](CC)c3ccccc3C2(C)C)C(C)(C)c2ccccc21	n	n	x	n	x	n	x	x	x
SMILES	SUMO1-SIM PPI	LMPTP block	Scp1 inh	DNMT1 block	GRK2 aptamer HTS	STEP block	Scp-1 conf	MG interference	Scp1 DSF	others
CCOC(=O)[C@]12Cc3ccccc3[C@H]1N(CCC(=O)OC)C(=O)c1cc(OC)ccc12	n	n	x	x	x	x	x	x	x
Cc1ccc(N2C(=O)NC(=O)/C(=C/c3ccc(-c4ccc(C(=O)O)c(Cl)c4)o3)C2=O)cc1	n	n	58	n	n	n	55	n	n
Cc1cc(/C=C2\C(=O)NC(=O)N(Cc3ccccc3Cl)C2=O)c(C)n1-c1ccc(C(=O)O)cc1	n	n	66	71	77	n	67	n	n	GRK2 inh confirm=n;Aptamer quench SP=n
C[C@H](CO)N1C[C@H](C)[C@@H](CN(C)C(=O)Oc2ccc3ccccc3c2)OCc2cn(nn2)CCCC1=O	n	n	x	n	x	n	x	x	x
c1ccc(CNc2c3c(nc4ccccc24)CCC3)cc1	n	n	n	n	n	n	x	x	x
COc1ccc(C(c2nnnn2-c2ccc3c(c2)OCCO3)N2CCC3(CC2)C(=O)NCN3c2ccccc2)cc1 (configuration not stated)	n	n	x	n	x	n	x	x	x
Cc1ccc(N2C(=O)NC(=O)/C(=C\c3cc(C)n(-c4ccc(C(=O)O)cc4)c3C)C2=O)cc1	n	n	n	n	n	n	x	x	x
COC1CC2C=C(C)C=CC=CC(=O)NC(c3ccccc3)CC=CCCC(O)CC(=O)C2=C1O (configuration not stated)	n	n	x	n	x	n	x	x	x
